Screening results (PubChem)
MLL AF4-AF9 inh = blocks AF4 peptide binding to human AF9; inhibition, % at 10 µM; AlphaScreen, biotin-AF4 peptide binding to FLAG-AF9; AID 651704; P42568; hit rate 0.47% among 350,000;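 active means every replicate reaching a set inhibition limit, whatever the replicate mean, cut at about 25% in these data; inconclusive means mean inhibition reaches that limit but some replicates miss it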
Target sequence (P42568 whole entry, looked up): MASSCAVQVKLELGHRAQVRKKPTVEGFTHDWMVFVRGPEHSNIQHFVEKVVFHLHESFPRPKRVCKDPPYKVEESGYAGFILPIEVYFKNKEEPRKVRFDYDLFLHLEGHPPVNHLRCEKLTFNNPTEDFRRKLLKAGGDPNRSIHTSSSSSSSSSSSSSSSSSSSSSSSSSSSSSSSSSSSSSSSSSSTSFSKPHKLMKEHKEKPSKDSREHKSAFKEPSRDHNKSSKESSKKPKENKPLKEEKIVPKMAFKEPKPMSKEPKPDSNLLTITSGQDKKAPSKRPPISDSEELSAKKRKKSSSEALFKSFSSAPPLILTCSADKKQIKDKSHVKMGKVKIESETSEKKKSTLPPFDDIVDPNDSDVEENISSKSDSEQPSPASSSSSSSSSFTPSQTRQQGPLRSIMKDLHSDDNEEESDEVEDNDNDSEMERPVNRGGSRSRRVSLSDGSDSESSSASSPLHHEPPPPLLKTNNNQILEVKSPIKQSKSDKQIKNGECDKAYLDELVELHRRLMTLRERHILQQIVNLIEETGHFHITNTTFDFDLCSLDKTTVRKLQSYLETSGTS
DENV2 CPE rescue = inhibitors of DENV2 cytopathic effect | DENV2-infected cells, cytopathic effect rescue, plate reader | CPE inhibition, % at 9.99 µM | hit rate 1.7% among 350,000 | AID 651640; in the data active means CPE inhibition above about 20%, passing the limit was not always enough; inconclusive means no clear call, values can overlap the other calls; tested in BHK-21 cells
rRNA inh HTS = inhibits bacterial ribosomal RNA function over humanized ribosomes; E. coli WT GFP vs humanized-ribosome RFP mutants, fluorescence, 24 h; hits give low values; DMSO median 0, no signal -100; hit rate 1.6% among 350,000; GFP signal change (wild-type ribosome), % (no concentration beside the values);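 active means significant combined selectivity score with lowered wild-type GFP, culture density cut under 30%, mutant RFP and density less affected; inactive means any of these conditions unmet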
PfHsp90 yeast 2 = inhibits growth of yeast expressing Plasmodium falciparum Hsp90 | inhibition, % at 9.4 µM | hit rate 0.32% among 310,000 | S. cerevisiae expressing PfHsp90, BacTiter-Glo ATP, 48 h; yeast lacking PDR1 and PDR3 efflux regulators | AID 504621;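 active means every replicate shows inhibition above about 80%, whatever the replicate mean, limit read from the data; inconclusive means mean inhibition reaches the set limit but some replicate falls short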
S100A4 inh HTS = inhibitors of human S100A4 binding to myosin IIA peptide. P26447. S100A4/TAMRA-MyoIIA peptide fluorescence polarization. inhibition, % at 10.7 µM. hit rate 0.14% among 360,000. AID 652163;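 active means mean inhibition of at least 70% across replicates, with every replicate also reaching that level; inconclusive means mean inhibition reaches 70% but some replicates fall short; inactive means mean inhibition below 70%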
Target sequence (P26447 whole entry, looked up): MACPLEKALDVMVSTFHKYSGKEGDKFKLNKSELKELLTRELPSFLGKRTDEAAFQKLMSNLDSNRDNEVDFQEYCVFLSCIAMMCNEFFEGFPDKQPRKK
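Test system – S100A4 monomer (human) · Compound – single-point compound testing · Schedule – 5 min incubation before reading · Probe or stimulus – TAMRA-labelled myosin IIA heavy-chain peptide probe, 5 nM · Benchmarks – neutral control DMSO, positive control TFP · Medium – Calcium-containing HEPES buffer, pH 7.2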
Cneo AK release = causes C. neoformans cell lysis; adenylate kinase release luminescence, 4 h; normalised: neutral wells 0, clomiphene wells 100; hit rate 0.2% among 360,000; lysis activity, % at 15 µM;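 active means mean lysis activity across replicates of at least 80%, whatever share of replicates individually reach that level; inactive means mean lysis activity below 80%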
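Test system: log-phase Cryptococcus neoformans yeast cells; Quantity: yeast cell density of 5 × 10^6 cells/mL; Buffer or medium: YPD; Doses: single compound concentration per well; Timing: 4 h at 37 °C static, read 1 h later; Measured by: AK luminescence; Read-out basis: lysis from increased AK signal; Control set: Clomiphene as positive control.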
Hits are given with their value; i = inactive; ? = inconclusive; nt = not tested or not shown. The list is not random: actives were taken first. Their share in the collection is about 3.2%.

SMILES	MLL AF4-AF9 inh	DENV2 CPE rescue	rRNA inh HTS	PfHsp90 yeast 2	S100A4 inh HTS	Cneo AK release
Cc1ccc(S(=O)(=O)N2C[C@@H](O)COC[C@H]3O[C@H](CC(=O)NCc4ccc5c(c4)OCO5)CC[C@@H]32)cc1	i	nt	i	nt	i	104
N#C[C@@H]1[C@@H](c2ccc(-c3cncnc3)cc2)[C@H](CO)N1C(=O)C1CCCC1	i	23	i	nt	i	i
C=CC[C@@H](CC(=O)NCCO)C(=O)N[C@@H](C)COC(=O)[C@H](CC=C)CC(=O)OC(C)(C)C	i	46.4	i	i	i	i
CCCCCNC(=O)c1nc(-c2c(F)cccc2F)oc1-c1ccccc1	nt	i	i	nt	i	nt
COc1ccccc1CN1[C@H](CO)[C@H]2c3ccccc3N(C(=O)c3cccnc3)C[C@H]21	i	i	i	nt	130.1	i
C[C@@H]1CN([C@H](C)CO)C(=O)c2cc(C#Cc3ccccc3)cnc2O[C@H]1CN(C)C(=O)CN(C)C	i	?	i	nt	i	i
C[C@H](CO)N1C[C@H](C)[C@H](CN(C)C(=O)Nc2ccc3c(c2)OCCO3)OCc2cn(nn2)CCCC1=O	i	i	i	nt	i	i
COCCNC(=O)C[C@H]1CC[C@@H]2[C@H](COC[C@@H](O)CN2Cc2cccc(-c3ccncc3)c2)O1	i	i	i	nt	i	i
Cc1ccc(NC(=S)NC2CCCC2)cc1C	nt	nt	nt	i	nt	i
O=C(NCC[C@@H]1CC[C@@H](NC(=O)C2CCC2)[C@@H](CO)O1)c1cnccn1	i	i	i	nt	i	i
O=C(c1c[nH]c(C(=O)C(Cl)(Cl)Cl)c1)c1ccc(F)cc1Cl	i	i	-35	i	i	nt
CCOC(=O)N1CCC(N(CCN(C)C)C(=S)Nc2cccc(OC)c2)CC1	i	i	i	i	i	i
COC(=O)c1cc(NC(=O)c2cc(-c3ccccc3Cl)oc2C(F)(F)F)ccc1N1CCOCC1	nt	i	-32.2	i	i	i
O=[N+]([O-])c1cccnc1N1CCN(Cc2ccc3c(c2)OCO3)CC1	i	34.3	i	i	i	i
O=C(C[C@@H]1CC[C@@H]2[C@H](COC[C@@H](O)CN2CCC(F)(F)F)O1)N1CCC(Cc2ccccc2)CC1	i	i	i	nt	i	i
O=C(Nc1cc(F)ccc1F)N1CC(=O)N2[C@H](CO)[C@@H](c3ccc(-c4ccccc4)cc3)[C@H]2C1	i	?	i	nt	i	nt
COc1cccc(C#Cc2cnc3c(c2)C(=O)N([C@H](C)CO)C[C@@H](C)[C@@H](CN(C)C(=O)C2CC2)O3)c1	i	i	i	nt	i	i
C[C@H](CO)N1C[C@H](C)[C@@H](CN(C)Cc2ccc(C(F)(F)F)cc2)Oc2c(NC(=O)Nc3ccc(F)cc3)cccc2C1=O	i	68.9	i	nt	i	i
CCCNC(=O)C[C@H]1C[C@H]2c3cc(NS(C)(=O)=O)ccc3O[C@H]2[C@@H](CO)O1	i	i	i	nt	i	i
CCCCCC[N+](C)(C)CCSSCC[N+](C)(C)CCCCCC	i	i	i	i	i	i
Cc1ccc(/C=C/C(=O)N(Cc2cccs2)C2CCS(=O)(=O)C2)cc1 (configuration not stated)	i	i	-29.0	nt	i	i
O=[N+]([O-])c1ccc(CS(=O)c2ccccc2)cc1 (configuration not stated)	i	i	nt	i	i	nt
NCC[C@@H]1CC[C@H](NC(=O)C2CC2)[C@H](CO)O1	i	i	i	nt	i	nt
CCCNC(=O)N1[C@H](CO)[C@H](c2ccccc2)[C@H]1CNC(=O)c1cccc(F)c1	i	i	i	nt	i	i
COc1ccccc1NC(=O)Nc1nc(CC(=O)N2CCN(c3ccc(F)cc3)CC2)cs1	i	40	i	i	i	i
SMILES	MLL AF4-AF9 inh	DENV2 CPE rescue	rRNA inh HTS	PfHsp90 yeast 2	S100A4 inh HTS	Cneo AK release
COc1cccc(C#Cc2cnc3c(c2)C(=O)N([C@H](C)CO)C[C@@H](C)[C@H](CN(C)C(=O)C2CCC2)O3)c1	i	20.1	i	nt	i	i
Cc1ccc(S(=O)(=O)N2[C@@H](c3ccc(Br)cc3)C(C(=O)O)=CC[C@H]2c2ccc(C(C)C)cc2)cc1	i	23	-23	i	i	i
COc1cccc(C2CC(c3ccc(Br)cc3)=NN2C(=O)c2ccncc2)c1OC (configuration not stated)	i	i	-35.3	i	i	nt
COc1ccc(S(=O)(=O)N(C)C[C@H]2Oc3ccc(NS(=O)(=O)c4cccs4)cc3CC(=O)N([C@@H](C)CO)C[C@@H]2C)cc1	i	26.3	i	nt	i	i
CO[C@H](CN(C)Cc1cc(F)ccc1F)[C@@H](C)CN([C@@H](C)CO)S(=O)(=O)c1ccc(F)cc1	i	103	i	nt	i	91
Cn1ccc(/C=N/N=C2/NC(=O)CS2)n1	i	i	-43	i	i	i
O=C(CC1CC1)N[C@H]1C[C@@H]2O[C@H](CO)CC[C@@H]2O[C@@H]1CCc1ccc(C#Cc2ccccc2)cc1	i	28.2	nt	nt	i	nt
CCCN1C[C@H](C)[C@@H](OC)CN(C)C(=O)c2ccc(NC(=O)CC)cc2OC[C@H]1C	nt	nt	i	nt	nt	nt
C[C@H](CO)N1C[C@H](C)[C@H](CN(C)S(=O)(=O)c2cn(C)cn2)Oc2ccc(NC(=O)Cn3cnnn3)cc2CC1=O	i	i	i	nt	i	i
COc1ccc(CN(C)C[C@@H]2Oc3c(NC(=O)Nc4ccc(C(F)(F)F)cc4)cccc3C(=O)N([C@H](C)CO)C[C@H]2C)cc1	i	i	i	nt	i	i
Oc1c(Br)cc(Br)cc1C=Nc1cccnc1	i	i	i	101	i	i
O=C(C1CC1)N1CC(=O)N2[C@H](CO)[C@@H](c3ccc(C#CC4CCCC4)cc3)[C@H]2C1	i	i	i	nt	i	nt
CC=Cc1ccc2n(c1=O)C[C@H]1[C@H](CO)[C@@H](C(=O)NCCC)[C@@H]2N1CCC(F)(F)F (mixture of isomers)	i	i	i	nt	i	i
Cc1ccccc1S(=O)(=O)N1CC(=O)N2[C@H](CO)[C@H](c3ccc(C#Cc4ccccc4)cc3)[C@H]2C1	i	24	i	nt	i	nt
COc1ccc(C2c3[nH]c4ccccc4c3CCN2Cc2cccn2-c2ncccn2)cc1C (configuration not stated)	30.6	i	i	i	i	i
COc1ccc(NC(=O)Nc2ccc3c(c2)CC(=O)N([C@H](C)CO)C[C@H](C)[C@@H](CN(C)S(=O)(=O)c2cn(C)cn2)O3)cc1	i	21.6	i	nt	i	i
Cc1ccc(-c2cnc3c(c2)C(=O)N([C@H](C)CO)C[C@H](C)[C@H](CN(C)C(=O)Cc2ccccc2)O3)cc1	i	75.8	i	nt	i	i
COc1ccc2cc(C(=O)C3CCCN(C(=O)C4=NN(C)C(=O)CC4)C3)ccc2c1 (configuration not stated)	i	i	-25.6	i	i	i
OC[C@@H]1[C@H](c2ccccc2)C2(CN(Cc3cccnc3)C2)N1Cc1ccncc1	i	20.3	i	nt	i	nt
CN1[C@H](C(=O)N2CCc3ccccc3C2)[C@@H](CO)[C@@H]2Cn3c(ccc(-c4cccnc4)c3=O)[C@@H]21	i	i	i	nt	i	103.5
C[C@H]1CCCCO[C@H](CN(C)C(=O)Nc2ccc(F)cc2)[C@@H](C)CN([C@@H](C)CO)C(=O)c2cc(NC(=O)c3ccncc3)ccc2O1	i	i	i	nt	i	i
